Experimental data pooled from the literature.
TYK2 JH1: Non-receptor tyrosine-protein kinase TYK2, JH1 (TYK2, Homo sapiens, UniProt P29597)
TYK2 JH2: Non-receptor tyrosine-protein kinase TYK2, JH2 (TYK2, Homo sapiens, UniProt P29597)
TYK2: Non-receptor tyrosine-protein kinase TYK2 (TYK2, Homo sapiens, UniProt P29597)

Compound | target | effect on | method | concentration | remaining binding [%]
O=C(c1ccc(Nc2ncc(Cl)c(-c3cc4ccccc4s3)n2)cc1)N1CCC(N2CCCC2)CC1 | TYK2 JH1 | binding | competition with immobilised ligand | 1 µM | 7.1
c1cncc(-c2cccc(Nc3nccc(NC4CCCCC4)n3)c2)c1 | TYK2 JH2 | binding | competition with immobilised ligand | 10 µM | 3.8
CCN1CCN(Cc2ccc(C(=O)Nc3ccc(C)c(Oc4ccc5c(c4)CC(=O)N5)c3)cc2C(F)(F)F)CC1 | TYK2 JH1 | binding | competition with immobilised ligand | 1 µM | 100
O=C(c1ccc(Nc2ncc(Cl)c(-c3ccc(Cl)s3)n2)cc1)N1CCC(N2CCCC2)CC1 | TYK2 JH2 | binding | competition with immobilised ligand | 1 µM | 0.2
O=C(NCC1CCOCC1)c1n[nH]cc1NC(=O)c1c(F)cccc1F | TYK2 JH2 | binding | competition with immobilised ligand | 1 µM | 59
C[C@@H]1CN(c2ccc3ncc(-c4ccc5[nH]nc(C6CC6)c5c4)n3n2)C[C@H](C)O1 | TYK2 | binding | competition with immobilised ligand | 0.5 µM | 100
COc1cnc(Nc2cccc(S(N)(=O)=O)c2)nc1N1CCN(c2ccccc2)CC1 | TYK2 JH2 | binding | competition with immobilised ligand | 1 µM | 85
c1cnn2ncc(-c3ccnc(N4CCC45COC5)n3)c2c1 | TYK2 | binding | – | 1 µM | 66
O=C(N[C@H]1CCCCC/C=C\C2C[C@@]2(C(=O)O)NC(=O)[C@@H]2C[C@@H](Oc3ccncc3)CN2C1=O)OC1CCCC1 (stereo partly shown) | TYK2 JH1 | binding | competition with immobilised ligand | 1 µM | 98
COc1ncc2cc3ccccc3nc2c1C#N | TYK2 JH1 | cell-free assay | competition with immobilised ligand | 5 µM | 69
CN(C)c1nccc(-c2cnn3ncccc23)n1 | TYK2 | binding | – | 1 µM | 100
Nc1ncc2c(n1)-c1c([nH]c3ccc(C#CC4CC4)cc13)CCCC2 | TYK2 JH1 | binding | competition with immobilised ligand | 1 µM | 86
CC(C)(C)c1ccc(-c2nc(CBr)nn2-c2cccc(O)c2)cc1 | TYK2 | cell-free assay | competition with immobilised ligand | 10 µM | 62
Cc1nc(C2CCN(C(=O)c3ccc(OC(F)(F)F)cc3N)CC2)c2ncc(N3CCN(C)CC3)cc2n1 | TYK2 JH2 | cell-free assay | competition with immobilised ligand | 1 µM | 88
Cc1cnn2ncc(-c3ccnc(N(C)C)n3)c2c1 | TYK2 JH1 | cell-free assay | competition with immobilised ligand | 1 µM | 64
CN1CCN(c2ccc(Nc3nccc(-c4cccc([N+](=O)[O-])c4)n3)cc2C(F)(F)F)CC1 | TYK2 | binding | – | 10 µM | 0
N[C@@H]1CCN(c2nccc(-c3cnn4ncccc34)n2)C1 | TYK2 JH1 | cell-free assay | competition with immobilised ligand | 1 µM | 100

Compound | target | effect on | method | concentration | remaining binding [%]
COc1cccc(CNC(=O)c2nc3scc(COCc4ccc(C(=O)O)cc4)c3c(=O)[nH]2)c1 | TYK2 JH2 | cell-free assay | competition with immobilised ligand | 1 µM | 79.8
Cc1cnc(Nc2ccc(C(=O)N3CCC(N4CCCC4)CC3)cc2)nc1-c1cc2ccccc2s1 | TYK2 JH1 | binding | competition with immobilised ligand | 1 µM | 6.7
COc1ccnn2ncc(-c3ccnc(N(C)C)n3)c12 | TYK2 JH1 | cell-free assay | competition with immobilised ligand | 1 µM | 81
CNC(=O)[C@@H]1CC[C@@H](n2c(-c3ccc4cnccc4c3)nc3ccc(C(=O)NCc4cccc(C(N)=O)c4)cc32)C1 | TYK2 JH1 | binding | competition with immobilised ligand | 1 µM | 99
CN(C)c1ncc(F)c(-c2cnn3ncccc23)n1 | TYK2 JH1 | cell-free assay | competition with immobilised ligand | 1 µM | 87
N#Cc1ccccc1CSc1nnc2c(n1)[nH]c1ccccc12 | TYK2 JH1 | binding | competition with immobilised ligand | 10 µM | 96
COc1ccc2cc(OCC3(C(=O)O)CN(C(=O)c4ccc(F)cc4)C3)ccc2c1 | TYK2 JH2 | cell-free assay | competition with immobilised ligand | 1 µM | 100
C[C@@H]1CCN(c2nccc(-c3cnn4ncccc34)n2)C1 | TYK2 | binding | – | 1 µM | 66
O=C(Nc1c[nH]nc1C(=O)NC1CCNCC1)c1cc(F)cc(F)c1 | TYK2 JH1 | binding | competition with immobilised ligand | 1 µM | 100
CC(=O)Nc1c(C(C)=O)c(=O)n(C)c2nc(-c3ccc(Cl)cc3Cl)c(-c3ccc(Cl)cc3)cc12 | TYK2 JH2 | cell-free assay | competition with immobilised ligand | 1 µM | 100
O=C(NCCCN1CCOCC1)c1ccc(Nc2nccc(-c3cc4ccccc4s3)n2)cc1 | TYK2 JH1 | binding | competition with immobilised ligand | 1 µM | 11
C[C@H](c1ccc(F)cc1)N(Cc1cccc(C(=O)O)c1)C(=O)c1cnc2ccccc2c1 | TYK2 JH2 | cell-free assay | competition with immobilised ligand | 1 µM | 92
COc1cnc(Nc2cccc(S(N)(=O)=O)c2)nc1N1CCN(c2ccccc2)C(=O)C1 | TYK2 JH1 | binding | competition with immobilised ligand | 1 µM | 39
CCCOc1ccc([C@H]2[C@H](C(=O)O)[C@@H](c3ccc4c(c3)OCO4)CN2CC(=O)Nc2c(CC)cccc2CC)cc1 | TYK2 JH2 | cell-free assay | competition with immobilised ligand | 1 µM | 80
O=C(NCCCN1CCOCC1)c1ccc(Nc2ncc(Cl)c(-c3ccc(Cl)s3)n2)cc1 | TYK2 JH2 | binding | competition with immobilised ligand | 1 µM | 5.3
CC(=O)N1CCC(c2ccc(C(=O)NC3=NCCN3)cc2C(F)(F)F)CC1 | TYK2 JH2 | cell-free assay | competition with immobilised ligand | 1 µM | 100
O=C(c1ccc(Nc2nccc(-c3cc4ccccc4s3)n2)cc1)N1CCC(N2CCCC2)CC1 | TYK2 JH1 | binding | competition with immobilised ligand | 1 µM | 13
